In ChEMBL document CHEMBL1121573, “2-(Aminomethyl)phenols, a new class of saluretic agents. 1. Effects of nuclear substitution” (J Med Chem, 1980):

Tests used:
[1] = test system: Rattus norvegicus; test: Oral diuretic activity was evaluated by measuring Na+ excretion in Rat at 9 mg/kg […] ( 0-5 hr ); format: ADME, organism-based, Urine; parameters: dose 9 mg/kg; conditions: in vivo, ip
Summary of the method: (§1)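 Female Charles-River rats (150–170 g) were kept overnight on a sugar diet with water ad libitum. Compound was dissolved in DMF, then diluted with water containing Tween 80 (3 drops/100 mL) to a final 4% DMF, and given po in 5.0 mL. Rats were housed three per metabolism cage. Urine from 0–5 h was analysed for Na+, K+ and Cl−, with concurrent placebo controls. Values are mequiv × 100 per cage, geometric mean of three cages per dose.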

[2] = test system: Canis familiaris; test: Oral diuretic activity was evaluated by measuring Na+ excretion in dog at 1 mg/kg after ip administration ( 0-6 hr ); format: ADME, organism-based, Canis lupus familiaris, Urine; parameters: dose 1 mg/kg, route intraperitoneal; conditions: in vivo
Summary of the method: (§2)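 Spontaneous urine was pooled with bladder urine collected by catheterization at 6 h. Volume was measured and Na+, K+ and Cl− were determined by standard methods. Values are geometric means.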

[3] = test system: Canis familiaris; test: Oral diuretic activity was evaluated by measuring K+ excretion in dog at 5 mg/kg after ip administration ( 0-6 hr ); format: ADME, organism-based, Canis lupus familiaris, Urine; parameters: dose 5 mg/kg, route intraperitoneal; conditions: in vivo; summary of the method: as §2
[4] = test system: Rattus norvegicus; test: Oral diuretic activity was evaluated by measuring Na+ excretion in Rat at 27 mg/kg after […] ( 0-5 hr ); format: ADME, organism-based, Urine; parameters: dose 27 mg/kg; summary of the method: as §1
[5] = test system: Rattus norvegicus; test: Oral diuretic activity was evaluated by measuring Na+ excretion in Rat at 3 mg/kg […] ( 0-5 hr ); format: ADME, organism-based, Urine; parameters: dose 3 mg/kg; conditions: in vivo, ip; summary of the method: as §1
[6] = test system: Rattus norvegicus; test: Oral diuretic activity was evaluated by measuring Na+ excretion in Rat at 81 mg/kg […] ( 0-5 hr ); format: ADME, organism-based, Urine; parameters: dose 81 mg/kg; summary of the method: as §1
[7] = test system: Canis familiaris; test: Oral diuretic activity was evaluated by measuring Na+ excretion in dog at 5 mg/kg after ip administration ( 0-6 hr ); format: ADME, organism-based, Canis lupus familiaris, Urine; parameters: dose 5 mg/kg, route intraperitoneal; conditions: in vivo
Summary of the method: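 Urine collected over 0–6 h: spontaneous voids were pooled with bladder urine taken by catheterization at 6 h. Urine volume was measured, and aliquots were analysed for Na+, K+ and Cl− by standard methods. Electrolyte excretion is reported as geometric means.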

[8] = test system: Canis familiaris; test: Compound administered intravenously at a dose of 5 mg/kg was evaluated for salidiuretic activity measured as sodium ion excretion in Dog; format: ADME, organism-based, Canis lupus familiaris, Urine; parameters: dose 5 mg/kg, route intravenous; conditions: in vivo, iv
Summary of the method: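 Conditioned female mongrel dogs, postabsorptive, water-loaded (500 mL po) 1 h before sodium pentobarbital anesthesia (30 mg/kg iv). Bladder catheter; creatinine 4 g sc; phosphate–mannitol buffer pH 7.4 infused (3.0 mL/min) throughout. […] Urine Na+ measured; response scored 0–6.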

[9] = test system: Rattus norvegicus; test: Oral diuretic activity was evaluated by measuring K+ excretion in Rat at 3 mg/kg […] ( 0-5 hr ); format: ADME, organism-based, Urine; parameters: dose 3 mg/kg
Summary of the method: (§3)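 Female Charles-River rats (150–170 g) were kept overnight on a sugar diet with water ad libitum. Test substance was dissolved in DMF and diluted with water containing Tween 80 to a final 4% DMF vehicle, then given po in 5.0 mL. Rats were housed three per metabolism cage, and 0–5 h urine was assayed for Na⁺, K⁺ and Cl⁻ alongside concurrent placebo groups. Values are mequiv × 100 per cage, geometric means of three cages per dose.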

[10] = test system: Rattus norvegicus; test: Oral diuretic activity was evaluated by measuring K+ excretion in Rat at 81 mg/kg after […] ( 0-5 hr ); format: ADME, organism-based, Urine; parameters: dose 81 mg/kg; conditions: in vivo; summary of the method: as §3
[11] = test system: Rattus norvegicus; test: Oral diuretic activity was evaluated by measuring K+ excretion in Rat at 9 mg/kg […] ( 0-5 hr ); format: ADME, organism-based, Urine; parameters: dose 9 mg/kg; summary of the method: as §3
[12] = test system: Canis familiaris; test: Oral diuretic activity was evaluated by measuring K+ excretion in dog at 1 mg/kg after […] ( 0-6 hr ); format: ADME, organism-based, Canis lupus familiaris, Urine; parameters: dose 1 mg/kg; conditions: in vivo; summary of the method: as §2
[13] = test system: Rattus norvegicus; test: Evaluated for salidiuretic activity measured as sodium ion excretion in Rat, administered orally at a dose of 50 mg/kg; format: functional, Urine; parameters: unit not given beside the values; conditions: route oral
Summary of the method: (§4)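 Female Charles-River rats (150–170 g), overnight on sugar diet with water ad libitum. Compound dissolved in DMF, diluted with water containing Tween 80 (final 4% DMF), given po in 5.0 mL; concurrent vehicle placebo. Three rats per metabolism cage; 0–5 h urine analysed for Na+, K+, Cl-. Values: mequiv × 100 per cage, geometric means of three cages per dose; scored 0–6 by Na+.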

[14] = Compound administered orally at a dose of 5 mg/kg was evaluated for salidiuretic activity measured as sodium ion excretion in Rat; format: organism-based; parameters: dose 5 mg/kg; conditions: Urine; summary of the method: as §4
[15] = test system: Canis familiaris; test: Oral diuretic activity was evaluated by measuring Cl- excretion in dog at 5 mg/kg after […] ( 0-6 hr ); format: ADME, organism-based, Canis lupus familiaris, Urine; parameters: dose 5 mg/kg, route intraperitoneal; conditions: in vivo
[16] = Evaluated for salidiuretic activity measured as sodium ion excretion in Rat, administered orally at a dose of 16.5 mg/kg; format: organism-based; parameters: dose 16.5 mg/kg; conditions: Urine; summary of the method: as §4
[17] = test system: Rattus norvegicus; test: Oral diuretic activity was evaluated by measuring Cl- excretion in Rat at 3 mg/kg after […] ( 0-5 hr ); format: ADME, organism-based, Urine; parameters: dose 3 mg/kg, route intraperitoneal; conditions: in vivo
[18] = test system: Rattus norvegicus; test: Oral diuretic activity was evaluated by measuring Cl- excretion in Rat at 9 mg/kg […] ( 0-5 hr ); format: ADME, organism-based, Urine; parameters: dose 9 mg/kg; conditions: in vivo; summary of the method: as §3
[19] = test system: Canis familiaris; test: Oral diuretic activity was evaluated by measuring Cl- excretion in dog at 1 mg/kg after […] ( 0-6 hr ); format: ADME, organism-based, Canis lupus familiaris, Urine; parameters: dose 1 mg/kg, route intraperitoneal; conditions: in vivo
[20] = species on record: Rattus norvegicus; test: Time taken for the decrease in arterial pressure was measured; format: functional, Artery
[21] = test system: Rattus norvegicus; test: Maximum fall in mean arterial blood pressure was measured in SH rats when compound was administered at 30 mg/kg perorally; format: functional; conditions: route oral
[22] = test system: Rattus norvegicus; test: Oral diuretic activity was evaluated by measuring K+ excretion in Rat at 27 mg/kg after po administration ( 0-5 hr ); conditions: in vivo
[23] = test system: Rattus norvegicus; test: Oral diuretic activity was evaluated by measuring Cl- excretion in Rat at 27 mg/kg after po administration ( 0-5 hr ); conditions: in vivo
[24] = test system: Rattus norvegicus; test: Oral diuretic activity was evaluated by measuring Cl- excretion in Rat at 81 mg/kg after po administration ( 0-5 hr ); conditions: in vivo
[25] = test system: Rattus norvegicus; test: Compound administered orally at a dose of 1 mg/kg was evaluated for salidiuretic activity measured as sodium ion excretion in Rat; conditions: in vivo, po

Diuretic activity [1]: 1.58
Diuretic activity [2]: 17.78
Diuretic activity [3]: 8
Diuretic activity [4]: 1.61
Diuretic activity [5]: 0.86
Diuretic activity [6]: 2.17
Diuretic activity [7]: 42.5
Diuretic activity [8]: > 900
Diuretic activity [9]: 0.26
Diuretic activity [10]: 0.39
Diuretic activity [11]: 0.42
Diuretic activity [12]: 4.78
Diuretic activity [15]: 54.5
Diuretic activity [17]: 1.25
Diuretic activity [18]: 2.36
Diuretic activity [19]: 24.67
Diuretic activity [22]: 0.42
Diuretic activity [23]: 2.51
Diuretic activity [24]: 3.26
Diuretic activity [25]: 0.7
Structure (SMILES): COc1c(Cl)c(O)c(CN)c(OC)c1Cl.Cl
Diuretic activity [13]: 3.6
Diuretic activity [14]: 2.6
Diuretic activity [16]: 3.3
Duration [20]: 12 h
MAP [21]: 19 mmHg
